Activity calls are given as the source filed them. No cut-off for these calls is given here.
Key:
MCF7 [1] = test: Increase in intracellular GSH level in human MCF7 cells expressing antioxidant response element at 10 uM after 6 hrs by HPLC analysis relative to control; type: functional
In short: (§1)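 In 24-well plates, AREc32 cells were treated with 10 μM for 6 or 24 h. Cells were PBS-washed, sonicated, and acidified with meta-phosphoric acid (1% v/v final), then centrifuged. GSH in the supernatant was quantified by reverse-phase HPLC with electrochemical detection (pH 3 sodium phosphate/0.9% methanol mobile phase). Results are expressed as % of untreated control, n = 3.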

MCF7 [2] = test: Increase in intracellular GSH level in human MCF7 cells expressing antioxidant response element at 10 uM after 24 hrs by HPLC analysis relative to control; type: functional; in short: as §1
MCF7 [3] = test: Increase in intracellular GSH level in human MCF7 cells expressing antioxidant response element at 10 uM after 24 hrs by HPLC analysis in presence of GCL inhibitor buthionine sulfoximine; type: functional, cell-based
MCF7 [4] = test: Increase in intracellular GSH level in human MCF7 cells expressing antioxidant response element at 10 uM after 24 hrs by HPLC analysis; type: functional, cell-based; in short: as §1
MCF7 [5] = test: Increase in GCL holoenzyme formation in human MCF7 cells expressing antioxidant response element at 20 uM after 6 hrs by native-PAGE immunoblotting technique; type: functional, cell-based
In short: (§2)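 AREc32 cells in six-well plates were treated with 20 μM for 6 h, then PBS-washed, sonicated in PBS, and the cleared supernatant concentrated by evaporation. GCL holoenzyme was immunoblotted after native PAGE; GCLC and GCLM after SDS PAGE. α-GAPDH served as internal standard. The experiment was repeated once.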

MCF7 [6] = test: Increase in GCLC level in human MCF7 cells expressing antioxidant response element at 20 uM after 6 hrs by SDS-PAGE immunoblotting technique; type: functional, cell-based; in short: as §2
MCF7 [7] = test: Increase in GCLM level in human MCF7 cells expressing antioxidant response element at 20 uM after 6 hrs by SDS-PAGE immunoblotting technique; type: functional, cell-based; in short: as §2
MCF7 [8] = test: Increase in intracellular GSH level in human MCF7 cells expressing antioxidant response element at 10 uM after 24 hrs in presence of JNK inhibitor SP600125; type: functional, cell-based
In short: (§3)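 AREc32 cells received 10 μM for 24 h along with 20 μM buthionine sulfoximine, SP600125, SB203580 or MnTDE-1,3-IP5+. Intracellular GSH was measured by HPLC with electrochemical detection after sonication and meta-phosphoric acid extraction. n = 3, with group differences tested at P < 0.05.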

[9] = target: T1, Nuclear factor erythroid 2-related factor 2 (Homo sapiens) (UniProt Q16236); test: Induction of Nrf2 transcriptional activity in human MCF7 cells antioxidant response element at 5 uM after 18 hrs by luciferase reporter gene assay relative to 2,5-DHC; type: cell-based
T1 sequence (whole entry): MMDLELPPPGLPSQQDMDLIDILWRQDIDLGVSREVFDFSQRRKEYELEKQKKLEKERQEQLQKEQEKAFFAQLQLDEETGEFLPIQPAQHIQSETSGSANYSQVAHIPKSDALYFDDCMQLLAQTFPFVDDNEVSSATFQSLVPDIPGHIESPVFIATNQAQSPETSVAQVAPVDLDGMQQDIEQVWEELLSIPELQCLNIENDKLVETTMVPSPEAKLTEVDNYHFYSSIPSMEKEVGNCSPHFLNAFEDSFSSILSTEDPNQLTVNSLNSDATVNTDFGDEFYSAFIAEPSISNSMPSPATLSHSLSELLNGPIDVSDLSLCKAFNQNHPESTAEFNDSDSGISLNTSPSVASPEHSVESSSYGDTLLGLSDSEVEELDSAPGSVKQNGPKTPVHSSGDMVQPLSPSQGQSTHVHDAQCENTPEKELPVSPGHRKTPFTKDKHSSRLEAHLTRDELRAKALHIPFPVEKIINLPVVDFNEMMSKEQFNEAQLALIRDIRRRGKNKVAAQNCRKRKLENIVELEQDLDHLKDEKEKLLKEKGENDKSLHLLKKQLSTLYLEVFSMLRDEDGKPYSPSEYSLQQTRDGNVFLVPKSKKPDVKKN
In short: (§4)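 AREc32 cells (stable ARE-driven firefly luciferase) grown in 12-well plates to ~60% confluence were exposed to 5 μM for 18 h, alongside sulforaphane or tBHQ at 5 μM. Cells were lysed and centrifuged, and luciferase activity was read on a luminometer using an enhanced luciferase kit. n = 4.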

[10] = target: T1, Nuclear factor erythroid 2-related factor 2 (Homo sapiens); test: Induction of Nrf2 transcriptional activity in human MCF7 cells antioxidant response element at 5 uM after 18 hrs by luciferase reporter gene assay relative to sulforaphane; type: cell-based; in short: as §4
[11] = target: T1, Nuclear factor erythroid 2-related factor 2 (Homo sapiens); test: Induction of Nrf2 transcriptional activity in human MCF7 cells antioxidant response element at 5 uM after 18 hrs by luciferase reporter gene assay relative to tert-butylhydroquinone; type: cell-based; in short: as §4
[12] = target: T1, Nuclear factor erythroid 2-related factor 2 (Homo sapiens); test: Induction of Nrf2 transcriptional activity in human MCF7 cells antioxidant response element at 5 uM after 18 hrs by luciferase reporter gene assay in presence of p38 MAPK inhibitor SB203580; type: cell-based
[13] = target: T1, Nuclear factor erythroid 2-related factor 2 (Homo sapiens); test: Induction of Nrf2 transcriptional activity in human MCF7 cells antioxidant response element at 5 uM after 18 hrs by luciferase reporter gene assay in presence of catalytic antioxidant MnTDE-1,3-IP5+; type: cell-based
MCF7 [14] = test: Cytotoxicity against human MCF7 cells expressing antioxidant response element assessed as LDH release after 48 hrs; type: cell-based; details: MCF7, 48 h
In short: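 MCF-7/AREc32 cells (ARE-luciferase reporter line; DMEM low glucose, 10% FBS, pen/strep, Geneticin, 37 °C, 5% CO2) exposed to 0–60 μM for 48 h. LDH activity measured in medium and cell lysate via NADH consumption at 340 nm after pyruvate addition. Percent LDH release = supernatant/(supernatant + lysate) × 100. n = 3.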

[15] = target: T1, Nuclear factor erythroid 2-related factor 2 (Homo sapiens); test: Induction of Nrf2 transcriptional activity in human MCF7 cells antioxidant response element at 5 uM after 18 hrs by luciferase reporter gene assay in presence of JNK inhibitor SP600125; type: cell-based
MCF7 [16] = test: Increase in intracellular GSH level in human MCF7 cells expressing antioxidant response element at 10 uM after 24 hrs in presence of p38 MAPK inhibitor SB203580; type: functional, cell-based; in short: as §3
MCF7 [17] = test: Increase in intracellular GSH level in human MCF7 cells expressing antioxidant response element at 10 uM after 24 hrs in presence of catalytic antioxidant MnTDE-1,3IP5+; type: functional, cell-based; in short: as §3
MCF7 [18] = test: Increase in GCL holoenzyme formation in human MCF7 cells expressing antioxidant response element at 20 uM after 24 hrs by native-PAGE immunoblotting technique; type: functional, cell-based

| Compound | Activity (MCF7 [1]) | Activity (MCF7 [2]) | other results |
| --- | --- | --- | --- |
| O=C(/C=C/c1c(Cl)cccc1Cl)c1ccccc1O | 108% | 180% |  |
| COc1cc(O)c(C(=O)/C=C/c2ccccc2Cl)c(OC)c1 | 107% | 299% | Activity (MCF7 [3]): inactive; Activity (MCF7 [4]): Active; Activity (MCF7 [5]): Active; Activity (MCF7 [6]): inactive; Activity (MCF7 [7]): inactive; Activity (MCF7 [8]): Active; Ratio [9]: 4; Ratio [10]: 4; Ratio [11]: 10; Activity [12]: Active; Activity [13]: inactive; IC50 (MCF7 [14]): 25 µM; Activity [15]: inactive; Activity (MCF7 [16]): Active; Activity (MCF7 [17]): Active |
| COc1cc(O)c(C(=O)/C=C/c2c(Cl)cccc2Cl)c(OC)c1 | 119% | 250% |  |
| COc1ccc(C(=O)/C=C/c2c(Cl)cccc2Cl)c(O)c1 | 107% | 193% |  |
| COc1cccc(OC)c1/C=C/C(=O)c1ccccc1 | 111% | 189% |  |
| COc1cc(OC)c(C(=O)/C=C/c2ccccc2)c(OC)c1 | 91% | 209% |  |
| COc1cc(OC)c(C(=O)/C=C/c2c(Cl)cc(Cl)cc2Cl)c(OC)c1 | 119% | 246% |  |
| COc1cc(O)c(C(=O)/C=C/c2ccccc2)c(OC)c1 [FLAVOKAWAIN B] | 101% | 191% |  |
| COc1cccc(OC)c1C(=O)/C=C/c1cccc(Cl)c1 | 88% | 165% |  |
| O=C(/C=C/c1ccccc1)c1ccccc1 [CHALCONE] | 103% | 115% |  |
| COc1ccc(C(=O)/C=C/c2cc(OC)ccc2OC)c(O)c1 | 100% | 153% |  |
| COc1cccc(OC)c1C(=O)/C=C/c1ccccc1Cl | 105% | 211% |  |
| COc1ccc(C(=O)/C=C/c2ccccc2Cl)c(OC)c1 | 109% | 232% |  |
| COc1cccc(OC)c1C(=O)/C=C/c1c(Cl)cccc1Cl | 122% | 256% |  |
| COc1cccc(OC)c1C(=O)/C=C/c1ccccc1F | 103% | 195% |  |
| COc1cccc(OC)c1/C=C/C(=O)c1c(Cl)cccc1Cl | 93% | 120% |  |

| Compound | Activity (MCF7 [1]) | Activity (MCF7 [2]) | other results |
| --- | --- | --- | --- |
| COc1cccc(OC)c1C(=O)/C=C/c1cccc(F)c1 | 82% | 171% |  |
| COc1cccc(OC)c1C(=O)/C=C/c1ccccc1[N+](=O)[O-] | 106% | 204% |  |
| COc1ccc(C(=O)/C=C/c2c(OC)cc(OC)cc2OC)c(O)c1 | 91% | 104% | Activity (MCF7 [3]): inactive |
| COc1cccc(O)c1C(=O)/C=C/c1c(Cl)cccc1Cl | 88% | 183% |  |
| COc1cccc(OC)c1C(=O)/C=C/c1ccccc1 | 87% | 158% |  |
| CC(C)(C)c1cc(O)ccc1O |  |  | Activity (MCF7 [3]): inactive; Activity (MCF7 [4]): Active |
| COc1cc(OC)c(/C=C/C(=O)c2ccc(Cl)c(Cl)c2)c(OC)c1 | 98% | 88% |  |
| COc1ccc(C(=O)/C=C/c2ccc(OC)cc2OC)c(O)c1 | 114% | 160% |  |
| C[S+]([O-])CCCCN=C=S (racemic) |  |  | Activity (MCF7 [3]): inactive; Activity (MCF7 [4]): Active |
| COc1cc(O)c(C(=O)/C=C/c2c(F)cccc2F)c(OC)c1 | 135% | 226% |  |
| O=C(/C=C/c1ccccc1)c1cc(O)ccc1O | 82% | 177% | Activity (MCF7 [3]): inactive; Activity (MCF7 [5]): Active; Activity (MCF7 [6]): inactive; Activity (MCF7 [7]): inactive; IC50 (MCF7 [14]): 33 µM; Activity (MCF7 [18]): inactive |
| COc1ccc(C(=O)/C=C/c2cccc(OC)c2OC)c(O)c1 | 100% | 174% |  |
| COc1ccc(C(=O)/C=C/c2cccc(F)c2)c(OC)c1 | 78% | 173% |  |
| COc1cc(OC)c(C(=O)/C=C/c2c(F)cccc2F)c(OC)c1 | 118% | 223% |  |
| COc1cccc(OC)c1C(=O)/C=C/c1ccc(F)cc1F | 104% | 182% |  |
| COc1ccc(C(=O)/C=C/c2c(OC)cccc2OC)c(O)c1 | 90% | 231% |  |

— ChEMBL document CHEMBL2021906, “A synthetic chalcone as a potent inducer of glutathione biosynthesis” (J Med Chem, 2012)
